# From ChEMBL document CHEMBL3286385, “Novel 1-[4-(Aminosulfonyl)phenyl]-1H-1,2,4-triazole derivatives with remarkable selective COX-2 inhibition: design, synthesis, molecular docking, anti-inflammatory and ulcerogenicity studies” (Eur J Med Chem, 2014)
# Tested on: Rattus norvegicus
# Test: Antiinflammatory activity against albino rat assessed as inhibition of carrageenan-induced paw edema at 0.28 mmol/kg, po administered 30 mins prior to carrageenan challenge measured after 1 hr relative to control
# Format: functional
# Details: not given
# Summary of the method: (§1)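 Adult male albino rats (120–140 g), in groups of four, were fasted 24 h with water allowed. Compounds were given orally as a suspension in 0.5% w/v CMC in water, and controls received CMC alone. After 30 min, 0.1 mL of 1% carrageenan in saline was injected subplantar into the right hind paw and saline into the left. Paw thickness was measured by caliper. % inhibition = [(VR−VL)control − (VR−VL)treated]/(VR−VL)control; one-way ANOVA.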
row,SMILES,inhibition in vivo at 280 µmol/kg [%]
1,COc1ccc2c(c1)c(CC(=O)O)c(C)n2C(=O)c1ccc(Cl)cc1 [INDOMETHACIN],54
2,Cc1ccc(NC(=O)c2nc(-c3ccccc3)n(-c3ccc(S(N)(=O)=O)cc3)n2)cc1,40
3,NS(=O)(=O)c1ccc(-n2nc(C(=O)Nc3nc4ccccc4s3)nc2-c2ccccc2)cc1,20
4,COC(=O)c1nc(-c2ccccc2)n(-c2ccc(S(N)(=O)=O)cc2)n1,38
5,NS(=O)(=O)c1ccc(-n2nc(C(=O)Nc3ccc(Cl)cc3)nc2-c2ccccc2)cc1,36
6,NS(=O)(=O)c1ccc(-n2nc(C(=O)NCc3ccccc3)nc2-c2ccccc2)cc1,42
7,COc1ccc(NC(=O)c2nc(-c3ccccc3)n(-c3ccc(S(N)(=O)=O)cc3)n2)cc1OC,22

# Tested on: Rattus norvegicus
# Test: Antiinflammatory activity against albino rat assessed as inhibition of carrageenan-induced paw edema at 0.28 mmol/kg, po administered 30 mins prior to carrageenan challenge measured after 2 hrs relative to control
# Format: functional
# Details: not given
# Summary of the method: as §1
row,SMILES,inhibition in vivo at 280 µmol/kg [%]
1,COc1ccc2c(c1)c(CC(=O)O)c(C)n2C(=O)c1ccc(Cl)cc1 [INDOMETHACIN],66
2,Cc1ccc(NC(=O)c2nc(-c3ccccc3)n(-c3ccc(S(N)(=O)=O)cc3)n2)cc1,47
3,NS(=O)(=O)c1ccc(-n2nc(C(=O)Nc3nc4ccccc4s3)nc2-c2ccccc2)cc1,32
4,COC(=O)c1nc(-c2ccccc2)n(-c2ccc(S(N)(=O)=O)cc2)n1,48
5,NS(=O)(=O)c1ccc(-n2nc(C(=O)Nc3ccc(Cl)cc3)nc2-c2ccccc2)cc1,62
6,NS(=O)(=O)c1ccc(-n2nc(C(=O)NCc3ccccc3)nc2-c2ccccc2)cc1,47
7,COc1ccc(NC(=O)c2nc(-c3ccccc3)n(-c3ccc(S(N)(=O)=O)cc3)n2)cc1OC,52

# Tested on: Rattus norvegicus
# Test: Antiinflammatory activity against albino rat assessed as inhibition of carrageenan-induced paw edema at 0.28 mmol/kg, po administered 30 mins prior to carrageenan challenge measured after 3 hrs relative to control
# Format: functional
# Details: not given
# Summary of the method: as §1
row,SMILES,inhibition in vivo at 280 µmol/kg [%]
1,COc1ccc2c(c1)c(CC(=O)O)c(C)n2C(=O)c1ccc(Cl)cc1 [INDOMETHACIN],79
2,Cc1ccc(NC(=O)c2nc(-c3ccccc3)n(-c3ccc(S(N)(=O)=O)cc3)n2)cc1,76
3,NS(=O)(=O)c1ccc(-n2nc(C(=O)Nc3nc4ccccc4s3)nc2-c2ccccc2)cc1,54
4,COC(=O)c1nc(-c2ccccc2)n(-c2ccc(S(N)(=O)=O)cc2)n1,69
5,NS(=O)(=O)c1ccc(-n2nc(C(=O)Nc3ccc(Cl)cc3)nc2-c2ccccc2)cc1,67
6,NS(=O)(=O)c1ccc(-n2nc(C(=O)NCc3ccccc3)nc2-c2ccccc2)cc1,58
7,COc1ccc(NC(=O)c2nc(-c3ccccc3)n(-c3ccc(S(N)(=O)=O)cc3)n2)cc1OC,72

# Tested on: Rattus norvegicus
# Test: Antiinflammatory activity against albino rat assessed as inhibition of carrageenan-induced paw edema at 0.28 mmol/kg, po administered 30 mins prior to carrageenan challenge measured after 4 hrs relative to control
# Format: functional
# Details: not given
# Summary of the method: as §1
row,SMILES,inhibition in vivo at 280 µmol/kg [%]
1,COc1ccc2c(c1)c(CC(=O)O)c(C)n2C(=O)c1ccc(Cl)cc1 [INDOMETHACIN],81
2,Cc1ccc(NC(=O)c2nc(-c3ccccc3)n(-c3ccc(S(N)(=O)=O)cc3)n2)cc1,71
3,NS(=O)(=O)c1ccc(-n2nc(C(=O)Nc3nc4ccccc4s3)nc2-c2ccccc2)cc1,44
4,COC(=O)c1nc(-c2ccccc2)n(-c2ccc(S(N)(=O)=O)cc2)n1,61
5,NS(=O)(=O)c1ccc(-n2nc(C(=O)Nc3ccc(Cl)cc3)nc2-c2ccccc2)cc1,53
6,NS(=O)(=O)c1ccc(-n2nc(C(=O)NCc3ccccc3)nc2-c2ccccc2)cc1,36
7,COc1ccc(NC(=O)c2nc(-c3ccccc3)n(-c3ccc(S(N)(=O)=O)cc3)n2)cc1OC,63

# Tested on: Rattus norvegicus
# Test: Antiinflammatory activity against albino rat assessed as inhibition of carrageenan-induced paw edema at 0.28 mmol/kg, po administered 30 mins prior to carrageenan challenge measured after 5 hrs relative to control
# Format: functional
# Details: not given
# Summary of the method: as §1
row,SMILES,inhibition in vivo at 280 µmol/kg [%]
1,COc1ccc2c(c1)c(CC(=O)O)c(C)n2C(=O)c1ccc(Cl)cc1 [INDOMETHACIN],84
2,Cc1ccc(NC(=O)c2nc(-c3ccccc3)n(-c3ccc(S(N)(=O)=O)cc3)n2)cc1,65
3,NS(=O)(=O)c1ccc(-n2nc(C(=O)Nc3nc4ccccc4s3)nc2-c2ccccc2)cc1,38
4,COC(=O)c1nc(-c2ccccc2)n(-c2ccc(S(N)(=O)=O)cc2)n1,46
5,NS(=O)(=O)c1ccc(-n2nc(C(=O)Nc3ccc(Cl)cc3)nc2-c2ccccc2)cc1,44
6,NS(=O)(=O)c1ccc(-n2nc(C(=O)NCc3ccccc3)nc2-c2ccccc2)cc1,29
7,COc1ccc(NC(=O)c2nc(-c3ccccc3)n(-c3ccc(S(N)(=O)=O)cc3)n2)cc1OC,60

# Tested on: Rattus norvegicus
# Test: Antiinflammatory activity against albino rat assessed as inhibition of carrageenan-induced paw edema at 0.28 mmol/kg, po administered 30 mins prior to carrageenan challenge measured after 3 hrs relative to indomethacin
# Format: functional
# Design: scale not given: the % may be the effect or the level left
# Details: not given
row,SMILES,Activity [%]
1,COc1ccc2c(c1)c(CC(=O)O)c(C)n2C(=O)c1ccc(Cl)cc1 [INDOMETHACIN],100
2,Cc1ccc(NC(=O)c2nc(-c3ccccc3)n(-c3ccc(S(N)(=O)=O)cc3)n2)cc1,96
3,NS(=O)(=O)c1ccc(-n2nc(C(=O)Nc3nc4ccccc4s3)nc2-c2ccccc2)cc1,68
4,COC(=O)c1nc(-c2ccccc2)n(-c2ccc(S(N)(=O)=O)cc2)n1,87
5,NS(=O)(=O)c1ccc(-n2nc(C(=O)Nc3ccc(Cl)cc3)nc2-c2ccccc2)cc1,85
6,NS(=O)(=O)c1ccc(-n2nc(C(=O)NCc3ccccc3)nc2-c2ccccc2)cc1,73
7,COc1ccc(NC(=O)c2nc(-c3ccccc3)n(-c3ccc(S(N)(=O)=O)cc3)n2)cc1OC,91

# Tested on: Rattus norvegicus
# Test: Antiinflammatory activity against albino rat assessed as inhibition of carrageenan-induced paw edema at 0.28 mmol/kg, po administered 30 mins prior to carrageenan challenge measured after 3 hrs relative to celecoxib
# Format: functional
# Design: scale not given: the % may be the effect or the level left
# Details: not given
row,SMILES,Activity [%]
1,Cc1ccc(NC(=O)c2nc(-c3ccccc3)n(-c3ccc(S(N)(=O)=O)cc3)n2)cc1,110
2,NS(=O)(=O)c1ccc(-n2nc(C(=O)Nc3nc4ccccc4s3)nc2-c2ccccc2)cc1,78
3,COC(=O)c1nc(-c2ccccc2)n(-c2ccc(S(N)(=O)=O)cc2)n1,100
4,NS(=O)(=O)c1ccc(-n2nc(C(=O)Nc3ccc(Cl)cc3)nc2-c2ccccc2)cc1,97
5,NS(=O)(=O)c1ccc(-n2nc(C(=O)NCc3ccccc3)nc2-c2ccccc2)cc1,84
6,COc1ccc(NC(=O)c2nc(-c3ccccc3)n(-c3ccc(S(N)(=O)=O)cc3)n2)cc1OC,104

# Tested on: Rattus norvegicus
# Test: Gastric toxicity in rat assessed as ulcer index at 0.28 mmol/kg, po
# Format: organism-based
# Details: in vivo
row,SMILES,UI
1,COc1ccc2c(c1)c(CC(=O)O)c(C)n2C(=O)c1ccc(Cl)cc1 [INDOMETHACIN],39
2,Cc1ccc(NC(=O)c2nc(-c3ccccc3)n(-c3ccc(S(N)(=O)=O)cc3)n2)cc1,1
3,NS(=O)(=O)c1ccc(-n2nc(C(=O)Nc3nc4ccccc4s3)nc2-c2ccccc2)cc1,1
4,COC(=O)c1nc(-c2ccccc2)n(-c2ccc(S(N)(=O)=O)cc2)n1,3
5,NS(=O)(=O)c1ccc(-n2nc(C(=O)Nc3ccc(Cl)cc3)nc2-c2ccccc2)cc1,0.5
6,NS(=O)(=O)c1ccc(-n2nc(C(=O)NCc3ccccc3)nc2-c2ccccc2)cc1,3
7,COc1ccc(NC(=O)c2nc(-c3ccccc3)n(-c3ccc(S(N)(=O)=O)cc3)n2)cc1OC,0

# Target: T1, Prostaglandin G/H synthase 1 (Ovis aries, UniProt P05979)
# T1 sequence (P05979 whole entry): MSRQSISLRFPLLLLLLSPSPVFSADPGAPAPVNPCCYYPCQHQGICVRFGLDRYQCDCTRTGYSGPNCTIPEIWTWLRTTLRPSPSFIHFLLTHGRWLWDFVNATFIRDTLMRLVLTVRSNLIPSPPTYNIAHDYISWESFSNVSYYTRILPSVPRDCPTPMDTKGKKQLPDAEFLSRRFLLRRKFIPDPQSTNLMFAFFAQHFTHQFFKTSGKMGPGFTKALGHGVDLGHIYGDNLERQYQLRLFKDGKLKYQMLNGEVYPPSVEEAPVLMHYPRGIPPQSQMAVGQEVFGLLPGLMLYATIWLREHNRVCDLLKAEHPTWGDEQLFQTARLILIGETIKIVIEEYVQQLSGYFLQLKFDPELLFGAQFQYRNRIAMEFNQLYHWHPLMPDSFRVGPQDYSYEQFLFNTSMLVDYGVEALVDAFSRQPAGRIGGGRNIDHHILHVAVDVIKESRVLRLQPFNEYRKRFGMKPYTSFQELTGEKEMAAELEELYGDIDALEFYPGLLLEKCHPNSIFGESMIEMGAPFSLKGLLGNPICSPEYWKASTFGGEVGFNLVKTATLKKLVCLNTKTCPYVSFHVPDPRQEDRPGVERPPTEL
# Test: Inhibition of ovine COX1 using ADHP as substrate after 20 mins by fluorescence assay
# Details: not given
# Summary of the method: (§2)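 Ovine COX-1 or human recombinant COX-2 was preincubated 20 min at room temperature with a range of compound concentrations in 100 mM Tris-HCl pH 8.0, heme and ADHP. Arachidonic acid was then added for 2 min at room temperature, and resorufin fluorescence was read. IC50 came from the dose-response curve (triplicate determinations). Selectivity index = COX-1 IC50/COX-2 IC50.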
row,SMILES,IC50 [µM]
1,NS(=O)(=O)c1ccc(-n2nc(C(=O)Nc3ccc(Cl)cc3)nc2-c2ccccc2)cc1,> 1000
2,NS(=O)(=O)c1ccc(-n2nc(C(=O)NCc3ccccc3)nc2-c2ccccc2)cc1,> 1000

# Further lines, results first:
row,IC50 [µM],SMILES
1,516,Cc1ccc(NC(=O)c2nc(-c3ccccc3)n(-c3ccc(S(N)(=O)=O)cc3)n2)cc1
2,798,NS(=O)(=O)c1ccc(-n2nc(C(=O)Nc3nc4ccccc4s3)nc2-c2ccccc2)cc1
3,346,COc1ccc(NC(=O)c2nc(-c3ccccc3)n(-c3ccc(S(N)(=O)=O)cc3)n2)cc1OC

# Target: T2, Prostaglandin G/H synthase 2 (Homo sapiens, UniProt P35354)
# T2 sequence (P35354 whole entry): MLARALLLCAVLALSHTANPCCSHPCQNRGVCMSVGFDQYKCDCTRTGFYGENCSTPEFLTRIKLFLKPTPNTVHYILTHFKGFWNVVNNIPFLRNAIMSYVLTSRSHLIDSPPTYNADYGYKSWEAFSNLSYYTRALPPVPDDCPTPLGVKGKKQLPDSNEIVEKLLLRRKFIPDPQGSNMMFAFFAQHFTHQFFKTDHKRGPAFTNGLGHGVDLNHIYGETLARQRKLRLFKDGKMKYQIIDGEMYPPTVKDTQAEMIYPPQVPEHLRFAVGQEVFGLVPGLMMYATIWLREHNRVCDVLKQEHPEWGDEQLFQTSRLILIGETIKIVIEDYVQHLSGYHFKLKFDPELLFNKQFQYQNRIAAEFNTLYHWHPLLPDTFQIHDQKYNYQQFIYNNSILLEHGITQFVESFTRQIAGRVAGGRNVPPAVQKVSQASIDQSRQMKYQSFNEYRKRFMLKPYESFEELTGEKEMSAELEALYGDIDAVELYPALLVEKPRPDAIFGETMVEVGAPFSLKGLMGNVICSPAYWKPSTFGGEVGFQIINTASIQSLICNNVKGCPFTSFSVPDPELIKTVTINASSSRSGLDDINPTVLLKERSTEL
# Test: Inhibition of human recombinant COX2 using ADHP as substrate after 20 mins by fluorescence assay
# Details: not given
# Summary of the method: as §2
row,SMILES,IC50 [µM]
1,NS(=O)(=O)c1ccc(-n2nc(C(=O)Nc3ccc(Cl)cc3)nc2-c2ccccc2)cc1,0.47
2,NS(=O)(=O)c1ccc(-n2nc(C(=O)NCc3ccccc3)nc2-c2ccccc2)cc1,1.7

# The next lines start with the values.
row,IC50 [µM],SMILES
1,1.9,Cc1ccc(NC(=O)c2nc(-c3ccccc3)n(-c3ccc(S(N)(=O)=O)cc3)n2)cc1
2,0.38,NS(=O)(=O)c1ccc(-n2nc(C(=O)Nc3nc4ccccc4s3)nc2-c2ccccc2)cc1
3,1.3,COc1ccc(NC(=O)c2nc(-c3ccccc3)n(-c3ccc(S(N)(=O)=O)cc3)n2)cc1OC

# Tested on: not listed separately
# Test: Selectivity index, ratio of IC50 for ovine COX1 to IC50 for human recombinant COX2
# Details: not given
# Summary of the method: as §2
row,SMILES,Ratio IC50
1,NS(=O)(=O)c1ccc(-n2nc(C(=O)Nc3ccc(Cl)cc3)nc2-c2ccccc2)cc1,> 2130
2,NS(=O)(=O)c1ccc(-n2nc(C(=O)NCc3ccccc3)nc2-c2ccccc2)cc1,> 588

# Next, values leading:
row,Ratio IC50,SMILES
1,271,Cc1ccc(NC(=O)c2nc(-c3ccccc3)n(-c3ccc(S(N)(=O)=O)cc3)n2)cc1
2,2100,NS(=O)(=O)c1ccc(-n2nc(C(=O)Nc3nc4ccccc4s3)nc2-c2ccccc2)cc1
3,266,COc1ccc(NC(=O)c2nc(-c3ccccc3)n(-c3ccc(S(N)(=O)=O)cc3)n2)cc1OC
